Results: ChEMBL document CHEMBL1687848, “In vitro effect of qnrA1, qnrB1, and qnrS1 genes on fluoroquinolone activity against isogenic Escherichia coli isolates with mutations in gyrA and parC” (2011)
≈ marks a conversion by molar mass, not a printed value.

Legend:
Type in all cases: functional
[1] = test system: Escherichia coli; test: Antibacterial activity against qnrS gene expressing Escherichia coli ATCC 25922 harboring GyrA S83L mutant and pBK-QnrS1 by broth microdilution method
[2] = test system: Escherichia coli; test: Antibacterial activity against qnrB gene expressing Escherichia coli ATCC 25922 harboring ParC S80R mutant and pBK-QnrB1 by broth microdilution method
[3] = test system: Escherichia coli; test: Antibacterial activity against Escherichia coli ATCC 25922 by broth microdilution method
[4] = test system: Escherichia coli; test: Antibacterial activity against qnrA gene expressing Escherichia coli ATCC 25922 harboring ParC S80R mutant and pBK-QnrA1 by broth microdilution method
[5] = test system: Escherichia coli; test: Antibacterial activity against qnrB gene expressing Escherichia coli ATCC 25922 harboring GyrA S83L mutant and pBK-QnrB1 by broth microdilution method
[6] = test system: Escherichia coli; test: Antibacterial activity against Escherichia coli ATCC 25922 expressing qnrB gene and pBK-QnrB1 assessed as earliest time required to resistant colonies visible one step below mutant prevention concentration
[7] = test system: Escherichia coli; test: Antibacterial activity against Escherichia coli ATCC 25922 assessed as resistant colonies recovered one step below mutant prevention concentration
Procedure, shortened: (§1)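 Resistant colonies recovered from Mueller-Hinton plates one concentration step below the MPC for each fluoroquinolone were retested for MIC. Mutants taken from plated concentrations closest to the MPC had the QRDRs of gyrA and parC analysed.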

[8] = test system: Escherichia coli; test: Antibacterial activity against Escherichia coli ATCC 25922 harboring GyrA S83L mutant assessed as earliest time required to resistant colonies visible one step below mutant prevention concentration
[9] = test system: Escherichia coli; test: Antibacterial activity against qnrS gene expressing Escherichia coli ATCC 25922 harboring GyrA S83L mutant and pBK-QnrS1 assessed as resistant colonies recovered one step below mutant prevention concentration; procedure, shortened: as §1
[10] = test system: Escherichia coli; test: Antibacterial activity against Escherichia coli ATCC 25922 expressing qnrB gene and pBK-QnrB1 assessed as mutant prevention concentration
[11] = test system: Escherichia coli; test: Antibacterial activity against qnrS gene expressing Escherichia coli ATCC 25922 harboring ParC S80R mutant, ParC S80R mutant and pBK-QnrS1 by broth microdilution method
[12] = test system: Escherichia coli; test: Antibacterial activity against qnrA gene expressing Escherichia coli ATCC 25922 harboring GyrA S83L mutant and pBK-QnrA1 by broth microdilution method
[13] = test system: Escherichia coli; test: Antibacterial activity against qnrA gene expressing Escherichia coli ATCC 25922 harboring GyrA S83L mutant and pBK-QnrA1 assessed as earliest time required to resistant colonies visible one step below mutant prevention concentration
[14] = test system: Escherichia coli; test: Antibacterial activity against Escherichia coli ATCC 25922 harboring GyrA S83L mutant assessed as resistant colonies recovered one step below mutant prevention concentration; procedure, shortened: as §1
[15] = test system: Escherichia coli; test: Antibacterial activity against Escherichia coli ATCC 25922 assessed as earliest time required to resistant colonies visible one step below mutant prevention concentration
[16] = test system: Escherichia coli; test: Antibacterial activity against qnrA gene expressing Escherichia coli ATCC 25922 harboring ParC S80R mutant, ParC S80R mutant and pBK-QnrA1 by broth microdilution method
[17] = test system: Escherichia coli; test: Antibacterial activity against qnrB gene expressing Escherichia coli ATCC 25922 harboring GyrA S83L mutant and pBK-QnrB1 assessed as earliest time required to resistant colonies visible one step below mutant prevention concentration
[18] = test system: Escherichia coli; test: Antibacterial activity against qnrS gene expressing Escherichia coli ATCC 25922 harboring ParC S80R mutant and pBK-QnrS1 by broth microdilution method
[19] = test system: Escherichia coli; test: Antibacterial activity against Escherichia coli ATCC 25922 harboring GyrA S83L mutant and ParC S80R mutant by broth microdilution method
[20] = test system: Escherichia coli; test: Antibacterial activity against Escherichia coli ATCC 25922 harboring GyrA S83L mutant by broth microdilution method
[21] = test system: Escherichia coli; test: Antibacterial activity against Escherichia coli ATCC 25922 expressing qnrA gene and pBK-QnrA1 assessed as mutant prevention concentration
[22] = test system: Escherichia coli; test: Antibacterial activity against Escherichia coli ATCC 25922 expressing qnrS gene and pBK-QnrS1 by broth microdilution method
[23] = test system: Escherichia coli; test: Antibacterial activity against Escherichia coli ATCC 25922 expressing qnrS gene and pBK-QnrS1 assessed as earliest time required to resistant colonies visible one step below mutant prevention concentration
[24] = test system: Escherichia coli; test: Antibacterial activity against Escherichia coli ATCC 25922 harboring ParC S80R mutant by broth microdilution method
[25] = test system: Escherichia coli; test: Antibacterial activity against qnrA gene expressing Escherichia coli ATCC 25922 harboring GyrA S83L mutant and pBK-QnrA1 assessed as mutant prevention concentration
[26] = test system: Escherichia coli; test: Antibacterial activity against Escherichia coli ATCC 25922 harboring GyrA S83L mutant assessed as mutant prevention concentration
[27] = test system: Escherichia coli; test: Antibacterial activity against Escherichia coli ATCC 25922 assessed as mutant prevention concentration
[28] = test system: Escherichia coli; test: Antibacterial activity against Escherichia coli ATCC 25922 expressing qnrB gene and pBK-QnrB1 by broth microdilution method
[29] = test system: Escherichia coli; test: Antibacterial activity against qnrA gene expressing Escherichia coli ATCC 25922 harboring GyrA S83L mutant and pBK-QnrA1 assessed as resistant colonies recovered one step below mutant prevention concentration; procedure, shortened: as §1
[30] = test system: Escherichia coli; test: Antibacterial activity against Escherichia coli ATCC 25922 expressing qnrS gene and pBK-QnrS1 assessed as mutant prevention concentration
[31] = test system: Escherichia coli; test: Antibacterial activity against Escherichia coli ATCC 25922 expressing qnrA gene and pBK-QnrA1 assessed as earliest time required to resistant colonies visible one step below mutant prevention concentration
[32] = test system: Escherichia coli; test: Antibacterial activity against qnrB gene expressing Escherichia coli ATCC 25922 harboring ParC S80R mutant, ParC S80R mutant and pBK-QnrB1 by broth microdilution method
[33] = test system: Escherichia coli; test: Antibacterial activity against qnrB gene expressing Escherichia coli ATCC 25922 harboring GyrA S83L mutant and pBK-QnrB1 assessed as mutant prevention concentration
[34] = test system: Escherichia coli; test: Antibacterial activity against Escherichia coli ATCC 25922 expressing qnrA gene and pBK-QnrA1 by broth microdilution method
[35] = test system: Escherichia coli; test: Antibacterial activity against qnrS gene expressing Escherichia coli ATCC 25922 harboring GyrA S83L mutant and pBK-QnrS1 assessed as earliest time required to resistant colonies visible one step below mutant prevention concentration
[36] = test system: Escherichia coli; test: Antibacterial activity against qnrS gene expressing Escherichia coli ATCC 25922 harboring GyrA S83L mutant and pBK-QnrS1 assessed as mutant prevention concentration

C[C@H]1COc2c(N3CCN(C)CC3)c(F)cc3c(=O)c(C(=O)O)cn1c23.C[C@H]1COc2c(N3CCN(C)CC3)c(F)cc3c(=O)c(C(=O)O)cn1c23.O [LEVOFLOXACIN]
MBC [1]: 2 µg/mL | MBC [2]: 0.5 µg/mL | MIC [2]: 0.25 µg/mL | MBC [3]: 0.03 µg/mL | MBC [4]: 0.5 µg/mL | MIC [4]: 0.25 µg/mL | MBC [5]: 0.5 µg/mL | MIC [5]: 0.25 µg/mL | Time [6]: 48 h | MIC [7]: 0.125 µg/mL | Time [8]: 24 h | MIC [9]: 4 µg/mL | Activity [10]: 4 µg/mL | MBC [11]: 4 µg/mL | MIC [11]: 4 µg/mL | MBC [12]: 0.5 µg/mL | Time [13]: 24 h | MIC [14]: 2 µg/mL | Time [15]: 48 h | MBC [16]: 4 µg/mL | MIC [16]: 2 µg/mL | Time [17]: 72 h | MBC [18]: 0.25 µg/mL | MIC [18]: 0.25 µg/mL | MBC [19]: 0.25 µg/mL | MIC [19]: 0.25 µg/mL | MBC [20]: 0.25 µg/mL | MIC [20]: 0.125 µg/mL | Activity [21]: 8 µg/mL | MBC [22]: 0.5 µg/mL | MIC [22]: 0.125 µg/mL | Time [23]: 24 h | MBC [24]: 0.008 µg/mL | Activity [25]: 32 µg/mL | Activity [26]: 4 µg/mL | Activity [27]: 2 µg/mL | MBC [28]: 0.25 µg/mL | MIC [29]: 2 µg/mL | Activity [30]: 4 µg/mL | Time [31]: 24 h | MBC [32]: 1 µg/mL | Activity [33]: 16 µg/mL | MBC [34]: 0.5 µg/mL | Time [35]: 96 h | Activity [36]: 16 µg/mL

O=C(O)c1cn(C2CC2)c2cc(N3CCNCC3)c(F)cc2c1=O [CIPROFLOXACIN]
MBC [1]: 1 µg/mL (≈ 3.02 µM) | MBC [2]: 0.25 µg/mL (≈ 0.754 µM) | MBC [3]: 0.015 µg/mL (≈ 0.0453 µM) | MBC [4]: 0.25 µg/mL (≈ 0.754 µM) | MBC [5]: 0.5 µg/mL (≈ 1.51 µM) | Time [6]: 72 h | Time [8]: 24 h | Activity [10]: 2 µg/mL | MBC [11]: 4 µg/mL (≈ 12.1 µM) | MBC [12]: 0.5 µg/mL (≈ 1.51 µM) | Time [13]: 24 h | Time [15]: 48 h | MBC [16]: 4 µg/mL (≈ 12.1 µM) | Time [17]: 24 h | MBC [18]: 0.25 µg/mL (≈ 0.754 µM) | MBC [19]: 2 µg/mL (≈ 6.04 µM) | MBC [20]: 0.125 µg/mL (≈ 0.377 µM) | Activity [21]: 8 µg/mL | MBC [22]: 0.25 µg/mL (≈ 0.754 µM) | Time [23]: 24 h | MBC [24]: 0.004 µg/mL (≈ 0.0121 µM) | Activity [25]: 16 µg/mL | Activity [26]: 4 µg/mL | Activity [27]: 1 µg/mL | MBC [28]: 0.125 µg/mL (≈ 0.377 µM) | Activity [30]: 4 µg/mL | Time [31]: 48 h | MBC [32]: 2 µg/mL (≈ 6.04 µM) | Activity [33]: 8 µg/mL | MBC [34]: 0.125 µg/mL (≈ 0.377 µM) | Time [35]: 24 h | Activity [36]: 8 µg/mL
